This passage reports EC50 and inhibition results from ChEMBL document CHEMBL4673181, “An investigation of the antileishmanial properties of semi-synthetic saponins” (RSC Med Chem, 2020).

The subject of assay [1] is Leishmania mexicana. The assay is described as follows: Antileishmanial activity against axenic amastigote stage of Leishmania mexicana (MNYC/BZ/62/M379) assessed as induction of parasite killing incubated for 24 hrs by alamar blue dye based fluorescence analysis. Type of assay: functional. Particulars: read-out: ED50 (the source's name). The gist of the method:
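L. mexicana axenic amastigotes (from promastigotes by pH/temperature shift; Schneider's with 20% HIFBS) at 4x10⁵ mL⁻¹, exposed to three-fold dilutions from 50 μM to 0.21 μM for 24 h at 33 °C in sealed plates. alamarBlue then added for another 24 h, fluorescence read at 560/600 nm. Amphotericin B (50 μM) positive, DMSO negative control. Duplicates on four occasions, EC₅₀ fitted.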

For assay [2], the system named is Leishmania mexicana. The assay is described as follows: Antileishmanial activity against axenic amastigote stage of Leishmania mexicana (MNYC/BZ/62/M379) assessed as inhibition of parasite proliferation at 50 uM incubated for 24 hrs by alamar blue dye based fluorescence analysis. Type of assay: functional. The gist of the method: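 Primary single-point screen at 50 μM, in duplicate. Axenic L. mexicana amastigotes at 4x10⁵ mL⁻¹ incubated with compound 24 h at 33 °C in sealed plates, then alamarBlue for a further 24 h at the same temperature. Viability read by fluorescence at 560/600 nm against amphotericin B (50 μM) and DMSO controls.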
For orientation: Resazurin is reduced to fluorescent resorufin, in cell work by metabolically active cells.

Broadly, the inhibition is the percentage by which the read-out fell short of the control. Regarding `CC1(C)CC[C@]2(C(=O)OCc3ccccc3)CC[C@]3(C)C(=CC[C@@H]4[C@@]5(C)CC[C@H](O)[C@@](C)(CO)[C@@H]5CC[C@]43C)[C@@H]2C1`, the EC50 in assay [1] is more than 50 µM. Besides, the inhibition at 50 µM in assay [2] was not below 95%.

`CC1(C)CC[C@]2(C(=O)OCc3ccccc3[N+](=O)[O-])CC[C@]3(C)C(=CC[C@@H]4[C@@]5(C)CC[C@H](O)[C@@](C)(CO)[C@@H]5CC[C@]43C)[C@@H]2C1`: in assay [1], the EC50 is more than 50 µM. The inhibition at 50 µM in assay [2] was not below 95%.

`CC1(C)CC[C@]2(C(=O)OCCC3OCCCO3)CC[C@]3(C)C(=CC[C@@H]4[C@@]5(C)CC[C@H](O)[C@@](C)(CO)[C@@H]5CC[C@]43C)[C@@H]2C1`: the EC50 in assay [1] was more than 50 µM. Besides, the inhibition at 50 µM in assay [2] is not below 95%.

For `CC1(C)CC[C@]2(C(=O)OCc3ccc([N+](=O)[O-])cc3)CC[C@]3(C)C(=CC[C@@H]4[C@@]5(C)CC[C@H](O)[C@@](C)(CO)[C@@H]5CC[C@]43C)[C@@H]2C1`, the EC50 in assay [1] is 36.2 µM. In assay [2], the inhibition at 50 µM is not below 95%.

On to `CC1(C)CC[C@]2(C(=O)O)CC[C@]3(C)C(=CC[C@@H]4[C@@]5(C)CC[C@H](O[C@@H]6OC[C@H](O)[C@H](O)[C@H]6O)[C@@](C)(CO)[C@@H]5CC[C@]43C)[C@@H]2C1`, for which, in assay [1], the EC50 was more than 50 µM. Also, the inhibition at 50 µM in assay [2] was not below 95%.

For the molecule `CC1(C)CC[C@]2(NC(=O)NCCN3CCCC3)CC[C@]3(C)C(=CC[C@@H]4[C@@]5(C)CC[C@@H]6OC(C)(C)OC[C@@]6(C)[C@@H]5CC[C@]43C)[C@@H]2C1`, in assay [1], the EC50 is more than 50 µM. The inhibition at 50 µM in assay [2] is not below 95%.

With `CC1(C)CC[C@]2(NC(=O)NCCCn3ccnc3)CC[C@]3(C)C(=CC[C@@H]4[C@@]5(C)CC[C@@H]6OC(C)(C)OC[C@@]6(C)[C@@H]5CC[C@]43C)[C@@H]2C1`, the EC50 in assay [1] amounted to 37.6 µM. The inhibition at 50 µM in assay [2] was not below 95%.

In the case of `CCOC(=O)[C@]12CCC(C)(C)C[C@H]1C1=CC[C@@H]3[C@@]4(C)CC[C@H](O)[C@@](C)(CO)[C@@H]4CC[C@@]3(C)[C@]1(C)CC2`, in assay [1], the EC50 is more than 50 µM. Also, the inhibition at 50 µM in assay [2] was not below 95%.

As to `CC1(C)CC[C@]2(C(=O)O)CC[C@]3(C)C(=CC[C@@H]4[C@@]5(C)CC[C@@H]6O[C@H](C[C@H]7O[C@H](CO)[C@H](O)[C@H](O)[C@H]7O)OC[C@@]6(C)[C@@H]5CC[C@]43C)[C@@H]2C1`, the EC50 in assay [1] was 21.7 µM. In addition, the inhibition at 50 µM in assay [2] is not below 95%.

Consider `CC1(C)CC[C@]2(CO)CC[C@]3(C)C(=CC[C@@H]4[C@@]5(C)CC[C@@H]6O[C@H]([C@H](O)[C@@H](O)[C@@H](O)CO)OC[C@@]6(C)[C@@H]5CC[C@]43C)[C@@H]2C1`, for which the inhibition at 50 µM in assay [2] is not below 95%.

For the molecule `C=CCOC(=O)[C@]12CCC(C)(C)C[C@H]1C1=CC[C@@H]3[C@@]4(C)CC[C@H](O)[C@@](C)(CO)[C@@H]4CC[C@@]3(C)[C@]1(C)CC2`, the EC50 in assay [1] was 22.7 µM. Moreover, in assay [2], the inhibition at 50 µM was not below 95%.

With `CCCOC(=O)[C@]12CCC(C)(C)C[C@H]1C1=CC[C@@H]3[C@@]4(C)CC[C@H](O)[C@@](C)(CO)[C@@H]4CC[C@@]3(C)[C@]1(C)CC2`, the EC50 in assay [1] came to 43.6 µM. For the same molecule, the inhibition at 50 µM in assay [2] was not below 95%.

As for `CC1(C)CC[C@]2(C(=O)OCC(=O)c3ccccc3)CC[C@]3(C)C(=CC[C@@H]4[C@@]5(C)CC[C@H](O)[C@@](C)(CO)[C@@H]5CC[C@]43C)[C@@H]2C1`, the EC50 in assay [1] came to 45.9 µM. The inhibition at 50 µM in assay [2] was not below 95%.

For `COC(=O)[C@]12CCC(C)(C)C[C@H]1C1=CC[C@@H]3[C@@]4(C)CC[C@@H]5O[C@H](CC6O[C@H]([C@H](C)O)[C@@H](O)[C@@H]6O)OC[C@@]5(C)[C@@H]4CC[C@@]3(C)[C@]1(C)CC2` (stereo partly drawn), the EC50 in assay [1] is more than 50 µM. The inhibition at 50 µM in assay [2] was not below 95%.

In the case of `C[C@H]1O[C@H](C[C@@H]2OC[C@@]3(C)[C@@H]4CC[C@]5(C)[C@H](CC=C6[C@@H]7CC(C)(C)CC[C@]7(C(=O)O)CC[C@]65C)[C@@]4(C)CC[C@@H]3O2)[C@H](O)[C@@H](O)[C@@H]1O`, in assay [1], the EC50 is more than 50 µM. Further, in assay [2], the inhibition at 50 µM is not below 95%.

Turning to `C[C@@H]1O[C@@H](C[C@@H]2OC[C@@]3(C)[C@@H]4CC[C@]5(C)[C@H](CC=C6[C@@H]7CC(C)(C)CC[C@]7(C(=O)O)CC[C@]65C)[C@@]4(C)CC[C@@H]3O2)[C@@H](O)[C@H](O)[C@@H]1O`, the EC50 in assay [1] was 19.4 µM. Also, the inhibition at 50 µM in assay [2] was not below 95%.

`CC1(C)CC[C@]2(NC(=O)N3CCC[C@H]3CN3CCCC3)CC[C@]3(C)C(=CC[C@@H]4[C@@]5(C)CC[C@@H]6OC(C)(C)OC[C@@]6(C)[C@@H]5CC[C@]43C)[C@@H]2C1`: the EC50 in assay [1] is more than 50 µM. In assay [2], the inhibition at 50 µM was not below 95%.

In the case of `CC1(C)CC[C@]2(NC(=O)N3CCCNCC3)CC[C@]3(C)C(=CC[C@@H]4[C@@]5(C)CC[C@@H]6OC(C)(C)OC[C@@]6(C)[C@@H]5CC[C@]43C)[C@@H]2C1`, in assay [1], the EC50 was more than 50 µM. The inhibition at 50 µM in assay [2] was not below 95%.

Regarding `C[C@H](O)[C@H](O)[C@@H](O)[C@@H](O)[C@@H]1OC[C@@]2(C)[C@@H]3CC[C@]4(C)[C@H](CC=C5[C@@H]6CC(C)(C)CC[C@]6(C(=O)O)CC[C@]54C)[C@@]3(C)CC[C@@H]2O1`, the EC50 in assay [1] worked out at 21.2 µM. In addition, in assay [2], the inhibition at 50 µM was not below 95%.

`C[C@H](O)[C@H](O)[C@@H](O)[C@@H](O)[C@@H]1OC[C@@]2(C)[C@@H]3CC[C@]4(C)[C@H](CC=C5[C@@H]6CC(C)(C)CC[C@]6(CO)CC[C@]54C)[C@@]3(C)CC[C@@H]2O1`: the EC50 in assay [1] came to 26.9 µM. In addition, the inhibition at 50 µM in assay [2] was not below 95%.

For `CC(=O)N1CCN(C(=O)N[C@]23CCC(C)(C)C[C@H]2C2=CC[C@@H]4[C@@]5(C)CC[C@@H]6OC(C)(C)OC[C@@]6(C)[C@@H]5CC[C@@]4(C)[C@]2(C)CC3)CC1`, in assay [1], the EC50 worked out at 26.4 µM. For the same molecule, in assay [2], the inhibition at 50 µM is not below 95%.

Regarding `CC1(C)CC[C@]2(NC(=O)NCCN)CC[C@]3(C)C(=CC[C@@H]4[C@@]5(C)CC[C@@H]6OC(C)(C)OC[C@@]6(C)[C@@H]5CC[C@]43C)[C@@H]2C1`, in assay [1], the EC50 was more than 50 µM. Besides, the inhibition at 50 µM in assay [2] is not below 95%.

Consider `CC1(C)CC[C@]2(CO)CC[C@]3(C)C(=CC[C@@H]4[C@@]5(C)CC[C@@H]6O[C@H]([C@H](O)[C@@H](O)[C@H](O)CO)OC[C@@]6(C)[C@@H]5CC[C@]43C)[C@@H]2C1`, for which the EC50 in assay [1] was more than 50 µM. In addition, the inhibition at 50 µM in assay [2] is not below 95%.

In the case of `CCOP(=O)(OCC)OC[C@@]1(C)[C@@H]2CC[C@]3(C)[C@H](CC=C4[C@@H]5CC(C)(C)CC[C@]5(NC(=O)N5CCOCC5)CC[C@]43C)[C@@]2(C)CC[C@@H]1O`, in assay [1], the EC50 was determined as 19.3 µM. In assay [2], the inhibition at 50 µM was not below 95%.

As to `CC1(C)CC[C@]2(NC(=O)O)CC[C@]3(C)C(=CC[C@@H]4[C@@]5(C)CC[C@@H]6O[C@H](C[C@H]7O[C@H](CO)[C@@H](O)[C@H](O)[C@@H]7O)OC[C@@]6(C)[C@@H]5CC[C@]43C)[C@@H]2C1`, in assay [1], the EC50 was more than 50 µM. Also, in assay [2], the inhibition at 50 µM is not below 95%.

Regarding `CC(=O)OC[C@@]1(C)[C@@H]2CC[C@]3(C)[C@H](CC=C4[C@@H]5CC(C)(C)CC[C@]5(NC(=O)N5CCN(C)CC5)CC[C@]43C)[C@@]2(C)CC[C@@H]1O[C@@H]1OC[C@H](OC(C)=O)[C@H](OC(C)=O)[C@H]1O[C@@H]1O[C@@H](C)[C@H](OC(C)=O)[C@@H](OC(C)=O)[C@H]1OC(C)=O`, the EC50 in assay [1] came to 19.9 µM. For the same molecule, the inhibition at 50 µM in assay [2] was not below 95%.

Regarding `CC1(C)CC[C@]2(NC(=O)N[C@H]3C(O)O[C@H](CO)[C@@H](O)[C@@H]3O)CC[C@]3(C)C(=CC[C@@H]4[C@@]5(C)CC[C@@H]6OC(C)(C)OC[C@@]6(C)[C@@H]5CC[C@]43C)[C@@H]2C1` (stereo partly drawn), in assay [1], the EC50 is more than 50 µM. Besides, the inhibition at 50 µM in assay [2] is not below 95%.

On to `CC1(C)CC[C@]2(CO)CC[C@]3(C)C(=CC[C@@H]4[C@@]5(C)CC[C@@H]6O[C@H]([C@H](O)[C@@H](O)[C@H](O)[C@H](O)CO)OC[C@@]6(C)[C@@H]5CC[C@]43C)[C@@H]2C1`, for which the EC50 in assay [1] was more than 50 µM. The inhibition at 50 µM in assay [2] was not below 95%.

As to `CC1(C)CC[C@]2(NC(=O)N3CCC[C@H]3CO)CC[C@]3(C)C(=CC[C@@H]4[C@@]5(C)CC[C@@H]6OC(C)(C)OC[C@@]6(C)[C@@H]5CC[C@]43C)[C@@H]2C1`, the EC50 in assay [1] amounted to 26.2 µM. The inhibition at 50 µM in assay [2] was not below 95%.

`COC(=O)[C@H](Cc1c[nH]cn1)NC(=O)N[C@]12CCC(C)(C)C[C@H]1C1=CC[C@@H]3[C@@]4(C)CC[C@@H]5OC(C)(C)OC[C@@]5(C)[C@@H]4CC[C@@]3(C)[C@]1(C)CC2`: in assay [1], the EC50 is 20.9 µM. In addition, the inhibition at 50 µM in assay [2] was not below 95%.

Take `CC1(C)CC[C@]2(NC(=O)N3CCC[C@H]3C(=O)NCCCn3ccnc3)CC[C@]3(C)C(=CC[C@@H]4[C@@]5(C)CC[C@@H]6OC(C)(C)OC[C@@]6(C)[C@@H]5CC[C@]43C)[C@@H]2C1`: the EC50 in assay [1] came out at 20.2 µM. Further, the inhibition at 50 µM in assay [2] is not below 95%.

For the molecule `CN1CCN(C(=O)[C@@H]2CCCN2C(=O)N[C@]23CCC(C)(C)C[C@H]2C2=CC[C@@H]4[C@@]5(C)CC[C@@H]6OC(C)(C)OC[C@@]6(C)[C@@H]5CC[C@@]4(C)[C@]2(C)CC3)CC1`, the EC50 in assay [1] came out at 32.4 µM. The inhibition at 50 µM in assay [2] was not below 95%.
